# Most compounds without a hit are left out; they make up all but 4.8% or so of the library.
# Calb FLC – affects C. albicans growth with fluconazole; hit rate 0.57% among 300,000; growth inhibition, % (concentration not given with the values); C. albicans CaCi-2 (fluconazole-resistant clinical isolate) + fluconazole, Alamar Blue growth, 48 h;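 active = growth inhibition above about 58% in most replicates, limit read from the data, passing the limit was not always enough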;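 note: all wells also contain fluconazole at 8 µg/ml as a sub-toxic cotreatment; 0% = median of DMSO wells and 100% = median of geldanamycin control wells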
# ALR inh – human ALR oxidase inhibition via reduced H2O2. P55789. purified ALR, DTT oxidation, H2O2 HRP-luminol luminescence. inhibition, % (no concentration beside the values). hit rate 3.8% among 290,000;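 active = mean replicate inhibition above about 79%, with every replicate also reaching it, limit read from the data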
# Target sequence (P55789 whole entry, looked up): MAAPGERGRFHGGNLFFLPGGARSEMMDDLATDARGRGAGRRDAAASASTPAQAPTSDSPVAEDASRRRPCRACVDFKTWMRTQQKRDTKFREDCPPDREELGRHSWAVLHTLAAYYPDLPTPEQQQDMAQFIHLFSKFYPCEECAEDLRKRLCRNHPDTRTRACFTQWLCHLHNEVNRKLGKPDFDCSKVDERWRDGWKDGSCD
# NALP1 inh – blocks the NALP1 inflammasome reconstituted in yeast | inhibition, % at 10 µM | S. cerevisiae NALP1/ASC/caspase-1 growth, X-gal OD620, 72 h | hit rate 0.61% among 280,000; in the data active = inhibition mostly above about 24%, no sharp cut-off; inactive = mostly below about 32%
# ATG4B inhibitor – inhibitors of human ATG4B cysteine protease; inhibition, % at 8.33 µM; AID 504462; Q9Y4P1; hit rate 0.51% among 340,000; ATG4B cleavage of LC3-PLA2, NBD-HPC fluorescence, 1 h; in the data active = inhibition above about 40%
# Target sequence (Q9Y4P1 whole entry, looked up): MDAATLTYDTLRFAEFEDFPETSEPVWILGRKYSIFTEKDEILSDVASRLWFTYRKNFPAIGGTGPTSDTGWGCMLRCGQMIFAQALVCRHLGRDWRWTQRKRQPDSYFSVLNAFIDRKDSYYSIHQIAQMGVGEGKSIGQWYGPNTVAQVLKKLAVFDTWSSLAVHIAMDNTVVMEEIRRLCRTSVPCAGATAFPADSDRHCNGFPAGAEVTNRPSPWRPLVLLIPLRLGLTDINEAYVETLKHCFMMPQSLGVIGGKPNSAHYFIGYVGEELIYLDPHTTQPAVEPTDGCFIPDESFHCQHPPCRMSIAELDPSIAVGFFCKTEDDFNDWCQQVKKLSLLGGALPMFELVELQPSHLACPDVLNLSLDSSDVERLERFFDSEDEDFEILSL
# UCH37 inh – inhibitors of human deubiquitinating enzyme UCH37; Q9Y5K5; purified proteasome/UCH37, Ub-AMC cleavage fluorescence; inhibition, % (test concentration not listed); hit rate 0.33% among 330,000;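 active = mean inhibition over replicate wells above about 20%, limit read from the data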;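 note: 0% = compound-free wells with enzyme and 100% = wells lacking proteasome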
#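 Schedule: 30 min plus 25 min, room temperature / Material: human UCH37 within purified proteasomes / Technique: AMC fluorescence intensity at 355/460 nm / Buffer or medium: pH 7.4 Tris-HCl (50 mM) with ovalbumin, ATP-MgCl2, DTT / Controls: wells without proteasome as full block, compound-free enzyme plus substrate as uninhibited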
# NLRP3 yeast inh – inhibitors of NALP3 inflammasome in yeast; hit rate 0.39% among 330,000; Yeast reconstituted NLRP3/ASC/caspase-1, beta-gal luminescence, 24 h; inhibition, % at 10 µM;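 active = inhibition of 50% or more; inactive = inhibition below 50%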;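 note: plate controls were induced DMSO wells for no effect and uninduced yeast grown without galactose for full effect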
# An asterisk follows results filed as active; ? = inconclusive; . = no result given.
SMILES,Calb FLC,ALR inh,NALP1 inh,ATG4B inhibitor,UCH37 inh,NLRP3 yeast inh
CCOC(=O)N1CCN(C(=O)CS(=O)(=O)Cc2nc(-c3cccc(OC)c3)oc2C)CC1,0,-2,6,-2,5,9
C=CCn1c(SCC(=O)c2ccc(O)c(O)c2)nnc1-c1cccnc1,-4,99*,-3,1,7,16
Cc1ccc2c(=O)cc(C(=O)NC3CCS(=O)(=O)C3)oc2c1C (centres undefined),-2,98*,-9,-3,2,14
Cc1ccc(NC(=O)c2cncc(Br)c2)c([N+](=O)[O-])c1,5,-2,21,3,4,-2
CC(C)(C)c1nc2c(C#N)c(-c3ccc(Cl)cc3)ccn2n1,5,-5,38*,-15,1,18
Cc1ccc(NC2CCCN(C(=O)c3ccccc3N3CCOCC3)C2)cc1C (centres undefined),11,99*,6,-9,3,5
COc1cc(C=NNC(=S)NCCN2CCOCC2)cc(OC)c1OC,.,.,.,.,9,.
CCCCOc1ccc(CONS(=O)(=O)c2ccc(NC(C)=O)cc2)cc1Cl,-47,3,12,-8,6,31
CC1(C)CC(=NO)c2cc3c(nc2C1)CCCC3,.,.,.,.,0,.
CCOC(=O)C(=O)NNc1ccc(Cl)cc1,-20,100*,50*,-9,-1,27
CC(C)(C)NC(=O)c1cccc(NC(=O)c2ccc3c(c2)C(=O)N(C(C)(C)C)C3=O)c1,28,-1,18,-7,3,6
CCN(CC)C(=O)/C(=C/c1ccc2c(c1)OCO2)NC(=O)c1ccc(Br)cc1,91*,2,35,-10,5,4
Cc1ccc(NC(=O)CC(=O)Nc2ccc(C)cc2C)c(C)c1,-3,0,-2,4,1,24
Cc1c(Cl)cccc1NC(=O)CSc1sc2c(O)cc(=O)[nH]c2c1C#N,23,?,0,-6,9,16
Cc1c(CCC(=O)O)c(=O)oc2cc3occ(-c4ccc(F)cc4)c3cc12,-6,97*,6,-1,-7,-16
Cc1sc(NN=C/C=C/c2ccccc2)nc1-c1ccccc1,.,.,.,.,-9,.
CCCS(=O)(=O)N1CCN=C1SCc1ccc(F)cc1,-3,92*,4,-3,5,19
O=C(CCC(=O)NN=Cc1ccc(Br)o1)NN=Cc1ccc(Br)o1,.,.,.,.,2,.
COc1cc(CNc2ccc3[nH]c(=O)[nH]c3c2)cc(Br)c1OCc1ccccc1F,-4,23,16,2,1,29
Cc1cc2ncn(S(=O)(=O)N3CCOCC3)c2cc1C,5,20,24,-5,1,23
CC(C)(C#N)Nc1ccccc1,-6,-1,18*,-13,0,18
O=C(CCc1nc2ccccc2[nH]1)Nc1ccccc1,-1,.,4,4,4,15
Cc1ccc(S(=O)(=O)NN=Cc2ccc(Cl)c([N+](=O)[O-])c2)cc1,.,.,.,.,4,.
Cc1ccc(C=NNc2nnc(Cc3ccccc3)c(=O)[nH]2)o1,.,.,.,.,3,.
O=C(O)c1cccnc1SC1CC(=O)N(c2ccccc2)C1=O (centres undefined),10,15,.,-6,1,-1
SMILES,Calb FLC,ALR inh,NALP1 inh,ATG4B inhibitor,UCH37 inh,NLRP3 yeast inh
COc1ccc(NCC(=O)NN=CC2CCCCC2)cc1,.,.,.,.,1,.
O=[N+]([O-])c1ccccc1N=Nc1ccc(O)cc1O,.,.,.,-5,21*,.
O=C(O)c1ccc(CSc2nnnn2-c2ccc(F)cc2)cc1,-2,2,-8,-8,1,-5
CCCCc1c(O)nc(SCC(=O)c2ccccc2)[nH]c1=O,2,99*,17,-9,4,12
CCC1S/C(=C(\C#N)C(=O)NCc2ccco2)N(c2ccc(Br)cc2)C1=O (centres undefined),21,4,22*,2,6,11
COc1cccc(/C=C2\SC(=S)N(NS(=O)(=O)c3ccccc3)C2=O)c1OC,55,97*,-34,-3,19,-14
O=C(O)C(c1ccccc1)N1C(=O)/C(=C/c2cccs2)SC1=S (centres undefined),3,98*,-9,12,9,-5
CCOC(=O)/C(C#N)=C/C=C1/C=CC=CN1C,-4,95*,-23,-4,20*,22
CCC(=O)N1CCc2cc(S(=O)(=O)CCC(=O)Nc3ccc(F)c(F)c3)ccc21,-1,98*,-7,-18,1,12
COc1cccc(-n2c(SC3CCOC3=O)nc3ccccc3c2=O)c1 (centres undefined),-6,95*,-17,-3,1,3
COc1cccc(C=NNc2snc(SC)c2C#N)c1,.,.,.,.,6,.
CCOC(=O)CSC1=Nc2ccccc2C2=NC(CC(=O)NCc3ccccc3)C(=O)N12 (centres undefined),0,98*,14,-14,-108,5
CCCCC(=O)NN=C(C)/C=C/c1ccccc1F,.,.,.,.,1,.
CCOC(=O)C(=O)NNc1ccccc1OC,-21,99*,-18,-6,5,11
COc1ccc(C=NN2CCN(c3ccncc3S(=O)(=O)N3CCCCC3)CC2)cc1,.,.,.,.,2,.
CCn1nc(C)c(C=NNC(=O)c2nc3nc(C)cc(C)n3n2)c1C,.,.,.,.,3,.
CCN(CC)CCn1c2c(c(SCC(=O)Nc3cccc4ccccc34)nc1=O)CCC2,5,97*,.,-7,4,7
O=C(NN=Cc1ccc(Cl)cc1Cl)c1ccncc1,.,.,.,.,3,.
COc1cc(/C=N/NC(=O)CCc2c(C)n[nH]c2C)ccc1O,15,99*,-4,-11,.,-20
CCOC(=O)c1nc(C)nc(Sc2n[nH]c(-c3ccc(C(C)(C)C)cc3)n2)c1C,0,9,3,-6,1,5
CC1=CCCC(C)(C)C1/C=C/C(C)=NNC(=O)c1ccncc1 (centres undefined),.,.,.,.,6,.
CC(=O)NS(=O)(=O)c1ccc(NC(=O)c2ccc3c(c2)C(=O)N(CCC(C)C)C3=O)cc1,12,92*,26,-12,3,-13
CCc1nc(SCC(=O)N2CCCC2)c2ccccc2n1,17,92*,-1,-7,4,1
Cc1ccc(O)c(-c2cc(C(=O)NCc3ccncc3)[nH]n2)c1,-3,90*,16,-9,1,7
COc1cc(/C=C2\Oc3cc(O)ccc3C2=O)ccc1O,0,97*,-8,5,-30,0
O=C(N1CCCCC1)N1CCN(c2ccc(Cl)cc2)CC1,-9,98*,.,-4,5,34
COc1cccc(N2CCN(C(=O)c3ccc(CS(=O)c4ccccc4Cl)o3)CC2)c1 (centres undefined),4,63,-20,2,.,12
COc1cccc(C(=O)NCC(=O)NN=C(C)/C=C/c2ccccc2)c1,.,.,.,.,5,.
CC(=NNC(=O)CSc1nc2ccccc2n1C)c1ccncc1,.,.,.,.,5,.

# Source: PubChem
